Results as given in ChEMBL document CHEMBL4359864, “The synthesis and in vitro biological evaluation of novel fluorinated tetrahydrobenzo[j]phenanthridine-7,12-diones against Mycobacterium tuberculosis” (Eur J Med Chem, 2019).
pIC50: −log10 of the molar value. ≈ marks a conversion by molar mass, not a printed value. Calls of active or inactive are those of the source.

Legend:
[1] = Genotoxicity in Salmonella typhimurium TA104 harboring with RecN2-4 assessed as S/N ratio at 1 to 100 uM measured for 4 hrs with 5 mins interval in presence of rat liver S9 fraction by luminescence based assay; assay type: toxicity, subcellular; conditions: salmonella enterica subsp. enterica serovar typhimurium, s9, 4 h
Outline: (§1)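 VITOTOX test. Genox (recN2-4) and Cytox (pr1) S. typhimurium TA104 strains were diluted 250-fold and grown in 869 medium for 16 h at 36°C with shaking, then diluted 10-fold and grown 1 h more. Compounds tested at 1, 10 and 100 µM, with or without rat liver S9-mix. Luminescence read for 4 h at 5-min intervals. S/N thresholds: Genox >1.5 genotoxic; Cytox <0.8 toxic, >1.5 luminescence artefact.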

[2] = Antimycobacterial activity against Mycobacterium avium subsp. avium ATCC 25291 by resazurin dye based fluorimetric assay; assay type: functional
Outline: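 Resazurin microtiter method as for the bacterial panel. Mycobacteria grown in 7H9 with 10% OADC and 0.5% glycerol; for BCG, 0.05% Tween 80 replaced the glycerol. Cultures were sonicated and needle-passed to single cells. Incubation at 37°C, or 32°C for M. marinum. Fluorescence read at ex 550/em 590 nm; mean of triplicates.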

[3] = test system: Klebsiella pneumoniae; assay: Antibacterial activity against Klebsiella pneumoniae ATCC 13883 incubated for 24 hrs by resazurin dye based fluorimetric assay; assay type: functional, organism-based; conditions: ATCC 13883, 24 h
Outline: (§2)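 Resazurin microtiter assay: compounds from 10 mM DMSO stock, twofold serial dilutions from 64 µM final in growth medium, in triplicate. Inoculum from frozen glycerol stocks. Exposure 24 h, or 7 days for Mtb H37Ra (7H9 + 0.5% glycerol + 10% OADC). Then 0.01% resazurin was added and plates were incubated at 37°C until pink. Fluorescence read at ex 550/em 590 nm; mean of triplicates.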

[4] = target: T1, UGT (Homo sapiens, UniProt O60656+O75310+O75795+P06133+P0DTE4+P0DTE5+P16662+P19224+P22309+P22310+P35503+P35504+P36537+P54855+Q6UWM9+Q9BY64+Q9HAW7+Q9HAW8+Q9HAW9); assay: Microsomal stability in human liver microsomes assessed as UGT-mediated metabolism by measuring compound remaining at 5 uM and measured for 60 mins in presence of UDPGA by UPLC-MS/MS analysis (reference value: 100%); assay type: ADME; conditions: read-out: Stability
Outline: (§3)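 Compound at 5 µM with 0.5 mg/mL liver microsomes in PBS. Phase I was started with 1 mM NADPH; phase II used 2 mM UDPGA. Diclofenac served as reference. Samples taken at 0, 15, 30 and 60 min were quenched in ice-cold acetonitrile, centrifuged at 4°C and analysed by LC-MS. Mean of at least two replicates ± SD.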

[5] = test system: CYP450; assay: Microsomal stability in mouse liver microsomes assessed as CYP450-mediated metabolism by measuring compound remaining at 5 uM and measured for 60 mins in presence of NADPH by UPLC-MS/MS analysis (reference value: 100%); assay type: ADME; conditions: read-out: Stability; outline: as §3
[6] = target: T1, UGT; assay: Microsomal stability in human liver microsomes assessed as UGT-mediated metabolism by measuring compound remaining at 5 uM and measured for 30 mins in presence of UDPGA by UPLC-MS/MS analysis (reference value: 100%); assay type: ADME; conditions: read-out: Stability; outline: as §3
[7] = test system: Mycobacterium tuberculosis; assay: Antimycobacterial activity against Mycobacterium tuberculosis H37Ra lux incubated for 7 days by luminometric assay; assay type: functional, organism-based; conditions: 168 h
Outline: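 Twofold serial dilutions in 7H9/OADC/glycerol, in triplicate, inoculated with a suspension of 10.000 RLU per mL. After 7 days, n-decanal (1% v/v in ethanol) was added and luminescence read. IC50 and MIC (90% growth reduction) were derived from the mean of triplicates.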

[8] = test system: Mycobacterium tuberculosis; assay: Antibacterial activity against Mycobacterium tuberculosis H37Ra ATCC 25177 incubated for 7 days by resazurin dye based fluorimetric assay; assay type: functional, organism-based; conditions: H37Ra ATCC 25177, 168 h; outline: as §2
[9] = target: T2, CYP450 (Homo sapiens, UniProt P04798+P05177+P05181+P08684+P10632+P10635+P11509+P11712+P13584+P20813+P20815+P20853+P24462+P24903+P33260+P33261+P51589+P78329+P98187+Q02928+Q08477+Q16678+Q16696+Q5TCH4+Q6VVX0+Q7Z449+Q8TAV3+Q96SQ9+Q9HB55); assay: Microsomal stability in human liver microsomes assessed as CYP450-mediated metabolism by measuring compound remaining at 5 uM and measured for 15 mins in presence of NADPH by UPLC-MS/MS analysis (reference value: 100%); assay type: ADME; conditions: read-out: Stability; outline: as §3
[10] = Genotoxicity in Salmonella typhimurium TA104 harboring with pr1 assessed as S/N ratio at 1 to 100 uM measured for 4 hrs with 5 mins interval by luminescence based assay; assay type: toxicity; conditions: salmonella enterica subsp. enterica serovar typhimurium; outline: as §1
[11] = target: T2, CYP450; assay: Microsomal stability in human liver microsomes assessed as CYP450-mediated metabolism by measuring compound remaining at 5 uM and measured for 60 mins in presence of NADPH by UPLC-MS/MS analysis (reference value: 100%); assay type: ADME; conditions: read-out: Stability; outline: as §3
[12] = test system: Mycobacterium tuberculosis; assay: Antimycobacterial activity against Mycobacterium tuberculosis H37Ra lux infected in mouse J774A.1 cells assessed as reduction in intracellular mycobacterial replication at 10.0 uM incubated for 24 to 72 hrs by luminometric assay relative to control; assay type: functional
Outline: (§4)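 J774A.1 cells were infected at MOI 10 for 2 h at 37°C. Extracellular bacteria were killed with 100 µg/mL gentamicin for 1 h, then cells were washed and treated. At 24, 48 and 72 h, cells were lysed with 1% Triton X-100 and n-decanal was added to the lysate. Luminescence (RLU) reported as mean of triplicates ± SD.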

[13] = test system: Pseudomonas aeruginosa; assay: Antibacterial activity against Pseudomonas aeruginosa ATCC 9027 incubated for 24 hrs by resazurin dye based fluorimetric assay; assay type: functional, organism-based; conditions: ATCC 9027, 24 h; outline: as §2
[14] = Selectivity index, ratio of […] for cytotoxicity against mouse J774A.1 cells; assay type: toxicity, cell-based; conditions: read-out: Selectivity Index
[15] = test system: CYP450; assay: Microsomal stability in mouse liver microsomes assessed as CYP450-mediated metabolism by measuring compound remaining at 5 uM and measured for 15 mins in presence of NADPH by UPLC-MS/MS analysis (reference value: 100%); assay type: ADME; conditions: read-out: Stability; outline: as §3
[16] = Genotoxicity in Salmonella typhimurium TA104 harboring with RecN2-4 assessed as S/N ratio at 1 to 100 uM measured for 4 hrs with 5 mins interval by luminescence based assay; assay type: toxicity; conditions: salmonella enterica subsp. enterica serovar typhimurium; outline: as §1
[17] = test system: Escherichia coli; assay: Antibacterial activity against Escherichia coli ATCC 8739 incubated for 24 hrs by resazurin dye based fluorimetric assay; assay type: functional, organism-based; conditions: ATCC 8739, ATCC 8739, 24 h; outline: as §2
[18] = test system: Mycobacterium tuberculosis; assay: Antimycobacterial activity against Mycobacterium tuberculosis H37Ra lux infected in mouse J774A.1 cells assessed as reduction in intracellular mycobacterial replication at 1.5 uM incubated for 24 to 72 hrs by luminometric assay relative to control; assay type: functional; outline: as §4
[19] = test system: UGT; assay: Microsomal stability in mouse liver microsomes assessed as UGT-mediated metabolism by measuring compound remaining at 5 uM and measured for 15 mins in presence of UDPGA by UPLC-MS/MS analysis (reference value: 100%); assay type: ADME; conditions: read-out: Stability; outline: as §3

Compound | Ratio [1] | pIC50 [2] | pIC50 [3] | remaining at 1 h, 5 µM [4] [%] | remaining at 1 h, 5 µM [5] [%] | remaining at 0.5 h, 5 µM [6] [%] | pIC50 [7] | MIC90 [7] [µM] | pIC50 [8] | remaining at 0.25 h, 5 µM [9] [%] | Ratio [10] | remaining at 1 h, 5 µM [11] [%] | Activity [12] | pIC50 [13] | selectivity ratio [14] | remaining at 0.25 h, 5 µM [15] [%] | Ratio [16] | pIC50 [17] | Activity [18] | remaining at 0.25 h, 5 µM [19] [%]
O=C1C2=C(C(=O)c3c1cnc1c(F)cccc31)C1CCC2C1 (stereo not given) | <= 1.5 | 7.00 | < 4.19 | 65 | 100 | 71 | 5.81 | 4.43 (≈ 1.3 µg/mL) | 5.70 to 6.00 | 100 | >= 0.8 | 100 | inactive | < 4.19 | 19.3 | 100 | <= 1.5 | < 4.19 | inactive | 77
O=C1C2=C(C(=O)c3c1cnc1ccccc31)C1CCC2C1 (stereo not given) | <= 1.5 | 6.92 | < 4.19 | 68 | 94 | 76 | 5.89 | 6.33 (≈ 1.74 µg/mL) | 5.70 to 6.00 | 100 | >= 0.8 | 100 | 84.14% | < 4.19 | 10.2 | 100 | <= 1.5 | < 4.19 | 20.68% | 69
